These results are taken from PMC3767132 (Organic & biomolecular chemistry, 2012).

The test system of one series is MetAP. Description: Immunoblot of Met-14-3-3γ. Format: cell-based, human. The following applies: for Immunoblot Met-14-3-3γ: compound treated HUVEC lysates, 24 h, signal relative to DMSO = 1.0; for effect on the levels of Met-14-3-3γ: up to 10 μM, HUVEC, data not shown. In short, it runs like this:
(§1)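 HUVEC were exposed to test compound for 24 h, typically at 5 μM (some up to 10 μM), with DMSO as negative control. Lysates were immunoblotted for Met-14-3-3γ, 14-3-3γ, Ac-p53 and total p53. Band densities were taken as Met-14-3-3γ/14-3-3γ and Ac-p53/p53 per lane, relative to DMSO = 1.0. Ac-p53 was scored −(<2.0), +(2.0–7.0), ++(7.1–11.6), +++(>11.6).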
Background: Immunoblotting shows a protein as a band on a membrane.

For another series, the system named is SIRT1. Description: Immunoblot of Ac-p53. Format: cell-based, human. The following applies: for Immunoblot Ac-p53: compound treated HUVEC lysates, 24 h, signal relative to DMSO = 1.0; for effect on the levels of Ac-p53: up to 10 μM, HUVEC, data not shown. In short, it runs like this: as §1
The target of another series is hMetAP2 (Homo sapiens, UniProt P50579). Description: human MetAP2 enzyme assay. Format: biochemical.
Sequence of hMetAP2 (P50579 whole entry): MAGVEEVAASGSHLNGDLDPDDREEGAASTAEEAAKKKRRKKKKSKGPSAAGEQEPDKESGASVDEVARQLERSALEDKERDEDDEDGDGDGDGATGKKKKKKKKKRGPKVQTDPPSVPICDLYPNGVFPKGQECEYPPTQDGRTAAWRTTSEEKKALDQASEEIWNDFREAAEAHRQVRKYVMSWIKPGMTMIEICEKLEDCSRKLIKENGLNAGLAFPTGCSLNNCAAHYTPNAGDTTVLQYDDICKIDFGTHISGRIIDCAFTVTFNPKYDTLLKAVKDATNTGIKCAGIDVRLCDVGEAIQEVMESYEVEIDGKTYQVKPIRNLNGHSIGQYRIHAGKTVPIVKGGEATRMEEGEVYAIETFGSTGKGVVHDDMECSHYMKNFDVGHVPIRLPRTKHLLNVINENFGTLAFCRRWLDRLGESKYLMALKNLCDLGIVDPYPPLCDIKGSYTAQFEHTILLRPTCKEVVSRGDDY
A short description of series [1]: Metal complexation by UV-vis spectra in MetAP assay buffer. As to conditions: 10 μM in MetAP assay buffer. Format: physicochemical. In short, it runs like this:
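UV–vis absorption spectra recorded for the test compound at 10 μM in MetAP assay buffer, without and with metal ions. Metals were added as MnCl2 or CoCl2 at 10 μM, a buffer and metal level chosen to emulate the enzyme assay. Complexation was read as shifts in λmax and changes in band intensity.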

The target of the next series is hMetAP1 (Homo sapiens, UniProt P53582). Nature of the series: human MetAP1 enzyme assay. Format: biochemical. The following applies: for IC50: 10 μM Co2+; for b = bottom value in the dose-response curve, hMetAP1: noted only when above 15%.
The test system of series [2] is HUVEC. Nature of the series: HUVEC proliferation assay using [3H]-thymidine incorporation. The format is cell-based, human.
The next series relates to HeLa. Nature of the series: HeLa proliferation assay, 3H-T uptake. The format is cell-based. The following applies: for IC50: Homo sapiens, HeLa, read-out: IC50 3H-T Uptake HeLa.
Series [3] deals with HUVEC. Nature of the series: HUVEC cell-viability assay using calcein-AM. As to conditions: for IC50: Homo sapiens, HUVEC, read-out: IC50 Calcein-AM HUVEC. Format: cell-based, human.
A further series relates to Jurkat-T. Description: Jurkat T proliferation assay, 3H-T uptake. The format is cell-based. The following applies: for IC50: Homo sapiens, Jurkat, read-out: IC50 3H-T Uptake Jurkat-T.
The test system of a further series is HFF. Description: HFF cell-viability assay using calcein-AM. Format: cell-based, human. As to conditions: for IC50: Homo sapiens, HFF, read-out: IC50 Calcein-AM HFF.
Series [4] concerns HUVEC. Description: Cytotoxicity seen on treatment of HUVEC for immunoblotting. Format: cell-based, human. As to conditions: 0.5 μM for 24 h.
Series [5] has as its system HUVEC. Nature of the series: DCF-DA assay of ROS levels in HUVEC. Format: cell-based, human. As to conditions: HUVEC treated with 10 μM, data not shown.
The subject of another series is sirtuin 1 (SIRT1). The following applies: read-out: IC50 SIRT1; cited from earlier work.
[6] abbreviates: read-out: IC50 hMetAP2, enzyme assay, 10 μM Mn2+.
The mark [7] stands for this setting: read-out: IC50 hMetAP1, enzyme assay.
Where [8] appears, read: Homo sapiens, HUVEC, read-out: IC50 HUVEC.
Setting [9] is: Homo sapiens, HUVEC, read-out: IC50 HUVEC, proliferation, 3H-T uptake.

Structures are written as SMILES. Where two headings read alike, the source gives them in different places.

As for `O=C(Nc1ccc(O)c2ncccc12)c1ccccc1` [Entry 40], the “Immunoblot Met-14-3-3γ” value in the series on MetAP is given as “+ (+, ≥1.5)”. Besides, the “Immunoblot Ac-p53” value with SIRT1 is “+++ (+++, >11.6)”. For the same compound, the IC50 at hMetAP2 (setting [6]) was above 40000 nM; at hMetAP1 (setting [7]) it was 6450 nM; in the series with HUVEC [2] (read-out: IC50 HUVEC, proliferation, 3H-T uptake) it was 789 ± 110 nM. Further, in series [1], the “complexation with Mn2+ and Co2+ ions (UV-vis)” value (“complexation” for short) is listed as “signs of complex formation”.
For the compound `Cc1ccc(S(=O)(=O)Nc2cccc3cccnc23)cc1` [Entry 32, 8-quinolinyl p-toluenesulfonamide], the IC50 with HeLa is 1120 ± 200 nM; in the series with HUVEC [3], 1470 ± 200 nM; in the series with Jurkat-T, 790 ± 80 nM; at hMetAP2, above 15000 nM; with HFF it was 909 ± 120 nM; at hMetAP1 (IC50 hMetAP1, enzyme assay), 6970 ± 250 nM. In addition, the IC50 with HUVEC [2] (setting [8]) stood at 308 ± 40 nM. Further, in the series with MetAP, the “Immunoblot Met-14-3-3γ” value was “− (−, >1.5)”. Besides, the “effect on the levels of Met-14-3-3γ” value with MetAP was “no effect”. Moreover, in the series on SIRT1, the “Immunoblot Ac-p53” value is given as “− (−, <2.0)”. In addition, the “effect on the levels of Ac-p53” value in the series on SIRT1 is reported as “no effect”. In the series on HFF, the “b = bottom value of the curve, Calcein-AM HFF” value is reported as 21%. For the same compound, the “b = bottom value in the dose-response curve, hMetAP1” value (“b = bottom value … hMetAP1” for short) at hMetAP1 came to 21%.
As to `O=C(Nc1cc(Cl)cc(Cl)c1)Oc1ccc(Cl)c2cccnc12` [Entry 24, 5-Chloroquinolin-8-yl 3,5-dichlorophenylcarbamate], the IC50 in the series on HUVEC [3] was 746 ± 190 nM; against hMetAP2, 24 ± 7 nM; in the series on HFF it was 2690 ± 500 nM; against hMetAP1 (IC50 hMetAP1, enzyme assay), above 15000 nM; in the series on HUVEC [2] (setting [9]) it was 324 ± 60 nM. In addition, the “cytotoxicity in HUVEC” value with HUVEC [4] is reported as “not enough cells were left”. Further, the “b = bottom value of the curve, Calcein-AM HFF” value in the series with HFF was 17%. Moreover, in series [1], the “complexation” value is reported as “lack of complexation”.
Regarding `Nc1ccc(O)c2ncccc12` [Entry 34, 5-aminoquinolin-8-ol], in the series on HeLa (3H-T uptake), the “more potent against HUVEC than HeLa” value is “about 8 times”. The IC50 was 2360 ± 500 nM in the series with HeLa; 1840 nM with HUVEC [3]; 1280 ± 300 nM in the series on Jurkat-T; 11900 nM against hMetAP2; 37300 ± 2100 nM in the series on HFF; 8920 ± 1200 nM against hMetAP1 (IC50 hMetAP1, enzyme assay). In addition, the IC50 in the series with HUVEC [2] (setting [8]) was found to be 218 ± 40 nM. Further, in the series with HUVEC [3], the “b = bottom value of the curve, Calcein-AM HUVEC” value is reported as 19%. Further, the “more potent against HUVEC than Jurkat T” value in the series on Jurkat-T (3H-T uptake) is on record as “about 8 times”. Besides, the “Immunoblot Met-14-3-3γ” value in the series with MetAP is “− (−, >1.5)”. Further, in the series on MetAP, the “effect on the levels of Met-14-3-3γ” value is “no effect”. The “Immunoblot Ac-p53” value with SIRT1 is recorded as “− (−, <2.0)”. Also, the “effect on the levels of Ac-p53” value with SIRT1 is given as “no effect”. Besides, the “b = bottom value in the dose-response curve, hMetAP2” value on hMetAP2 (noted only when above 15%) is 26%. The “b = bottom value of the curve, Calcein-AM HFF” value in the series with HFF is reported as 38%. The “selectivity for HUVEC inhibition than HFF” value in the series on HFF (calcein-AM) was around 30 times.
For the compound `Cc1ccc(S(=O)(=O)Nc2ccc([N+](=O)[O-])c3cccnc23)cc1` [Entry 55, 4-methyl-N-(5-nitroquinolin-8-yl)benzene-sulfonamide], the IC50 in the series on HeLa was 1030 ± 200 nM; in the series with HUVEC [3], 1460 ± 210 nM; in the series with Jurkat-T it was 820 ± 150 nM; against hMetAP2, above 15000 nM; in the series with HFF, 783 ± 110 nM; on hMetAP1 (IC50 hMetAP1, enzyme assay) it was 21000 nM. In addition, the IC50 with HUVEC [2] (setting [8]) stood at 305 ± 70 nM. Further, the “Immunoblot Met-14-3-3γ” value in the series on MetAP is recorded as “− (−, >1.5)”. In the series with MetAP, the “effect on the levels of Met-14-3-3γ” value is “no effect”. The “Immunoblot Ac-p53” value with SIRT1 is recorded as “− (−, <2.0)”. Also, the “effect on the levels of Ac-p53” value in the series with SIRT1 was “no effect”. In the series on HFF, the “b = bottom value of the curve, Calcein-AM HFF” value is given as 21%. Further, the “b = bottom value … hMetAP1” value at hMetAP1 is given as 19%.
On to `Cc1ccc(S(=O)(=O)Nc2ccc(N=O)c3cccnc23)cc1` [Entry 54, 4-methyl-N-(5-nitrosoquinolin-8-yl)benzene-sulfonamide], for which the IC50 in the series with HeLa is 590 ± 100 nM; in the series with HUVEC [3] it was 1320 ± 200 nM; in the series on Jurkat-T, 450 ± 50 nM; against hMetAP2, above 15000 nM; in the series on HFF it was 782 ± 130 nM; against hMetAP1 (IC50 hMetAP1, enzyme assay), 10500 ± 900 nM. For the same compound, in the series on HUVEC [2] (setting [8]), the IC50 turned out to be 204 ± 20 nM. For the same compound, in the series with MetAP, the “Immunoblot Met-14-3-3γ” value is listed as “+ (+, ≥1.5)”. The “Immunoblot Ac-p53” value in the series with SIRT1 is given as “− (−, <2.0)”. Also, the “b = bottom value of the curve, Calcein-AM HFF” value in the series on HFF is 22%. In [1], the “complexation” value is “formation of chelates”. For the same compound, the “b = bottom value … hMetAP1” value at hMetAP1 was determined as 18%.
On to `O=Nc1ccc(O)c2ncccc12` [Entry 33, 5-nitrosoquinolin-8-ol], for which the “ROS levels (DCF-DA)” value with HUVEC [5] is on record as “failed to observe any significant increase”. Besides, the IC50 with HeLa was 640 ± 200 nM; in the series with HUVEC [3] it was 3720 ± 800 nM; with Jurkat-T, 360 ± 70 nM; on hMetAP2, above 50000 nM; with HFF it was 9080 ± 1200 nM; against hMetAP1 (IC50 hMetAP1, enzyme assay) it was above 15000 nM. Also, the IC50 in the series on HUVEC [2] (setting [8]) was determined as 364 ± 200 nM. In addition, in the series on MetAP, the “Immunoblot Met-14-3-3γ” value was “− (−, >1.5)”. The “Immunoblot Ac-p53” value in the series with SIRT1 is “+ (+, 2.0–7.0)”. In addition, the “b = bottom value of the curve, Calcein-AM HFF” value with HFF is 17%. Besides, the “affinity for Mn2+ (UV-vis)” value in series [1] is given as “very little affinity”.
On to `CN(C)S(=O)(=O)Oc1ccc([N+](=O)[O-])c2cccnc12` [Entry 48, 5-nitroquinolin-8-yl dimethylsulfamate], for which the IC50 with HeLa was 2410 ± 800 nM; with HUVEC [3] it was 4210 ± 1400 nM; in the series with Jurkat-T, 1730 ± 200 nM; at hMetAP2 (setting [6]), 57 ± 15 nM; in the series on HFF, 2260 ± 300 nM; on hMetAP1 (setting [7]), above 15000 nM. Also, the IC50 in the series with HUVEC [2] (setting [8]) was 770 ± 100 nM. Moreover, the “Immunoblot Met-14-3-3γ” value with MetAP is on record as “+ (+, ≥1.5)”. In addition, the “concentration of maximal sirtuin inhibition (biphasic mode)” value in the series on SIRT1 (HUVEC immunoblot, Ac-p53) is on record as “around 2 μM”. Also, the “Immunoblot Ac-p53” value with SIRT1 is given as “+++ (+++, >11.6)”. Moreover, in the series with HFF, the “b = bottom value of the curve, Calcein-AM HFF” value was 23%. Also, the “complexation” value in series [1] is “does form chelates”.
As to `O=[N+]([O-])c1ccc(O)c2ncccc12` [Entry 5, Nitroxoline, reference compound], the IC50 in the series on sirtuin 1 (SIRT1) is 20200 nM; in the series on HeLa, 3970 ± 900 nM; in the series with HUVEC [3] it was 5130 ± 1200 nM; in the series on Jurkat-T it was 1580 ± 300 nM; with HFF, 3690 ± 1000 nM; in the series with HUVEC [2] (setting [9]) it was 1900 ± 300 nM. Moreover, the “Immunoblot Met-14-3-3γ” value with MetAP is given as “+ (+, ≥1.5)”. In addition, in the series on SIRT1, the “Immunoblot Ac-p53” value is recorded as “++ (++, 7.1–11.6)”. The inhibition (as a rule, the change of the read-out against control, counted positive when it falls) at 10 µM on hMetAP2 (read-out: inhibition of MetAP2 activity in HTS) was above 90%. Moreover, in the series with HFF, the “b = bottom value of the curve, Calcein-AM HFF” value is on record as 21%.
